Screens from PubChem.
GPR7 antagonist – GPR7 receptor antagonists, primary screen, cell-based, fluorescence, single concentration; Neuropeptides B/W receptor type 1 (Homo sapiens), P48145; inhibition, % at 4.4 µM; actives 1.1% (n = 290,000); GPR7-expressing cells, fluorescence antagonist assay; in the data active = inhibition above about 16%, passing the limit was not always enough;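 also: cells stimulated with the agonist NPW; 0% = agonist with vehicle and 100% = vehicle without agonist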
Target sequence (P48145 whole entry, looked up): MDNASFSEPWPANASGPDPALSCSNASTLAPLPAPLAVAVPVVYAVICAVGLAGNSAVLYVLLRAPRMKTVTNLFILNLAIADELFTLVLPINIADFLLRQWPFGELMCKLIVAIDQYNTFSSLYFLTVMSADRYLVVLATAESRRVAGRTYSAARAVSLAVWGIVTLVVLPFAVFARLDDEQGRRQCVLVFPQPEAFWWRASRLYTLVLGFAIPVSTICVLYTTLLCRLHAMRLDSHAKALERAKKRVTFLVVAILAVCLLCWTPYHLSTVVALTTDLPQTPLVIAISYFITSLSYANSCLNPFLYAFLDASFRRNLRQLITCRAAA
GalR3 antagonist – GalR3 antagonists in HEK293 cells, primary screen, cell-based, fluorescence readout | AID 651719, 2012 | actives 0.44% (n = 360,000) | HEK293 GalR3-CNG cAMP membrane potential fluorescence; galR3 body fused to GalR1 C-terminus | inhibition, % at 3 µM;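 active = inhibition above the screen-wide average plus 3 SD, cut at about 13% in these data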;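 also: forskolin and galanin both at EC90 stimulate the cells; cAMP rise reported by CNG channel membrane potential dye signal; 0% = forskolin plus galanin with DMSO and 100% = forskolin alone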
CHO parental Ca – ATP-evoked calcium signal inhibitors, parental CHO, primary screen, counter-screen for OX1R antagonist project, cell-based, fluorescence, Fluo-8 calcium dye. parental CHO-K1, ATP-induced calcium, Fluo-8 fluorescence. AID 463079, 2010. inhibition, % at 5.6 µM. actives 0.63% (n = 330,000);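 active = inhibition above that plate's mean sample inhibition plus 3 SD, cut at about 26% in these data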;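 also: 0% = ATP-challenged DMSO wells and 100% = DMSO wells without ATP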
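Assay system: parental CHO cells; Read-out basis: percent inhibition of ATP-evoked calcium rise, normalized to controls; Benchmarks: ATP and no-ATP DMSO wells; Compound dosing: single nominal dose of 5.6 µM per compound; Signal: Fluo-8 calcium dye fluorescence; Also added: ATP as calcium-mobilizing challenge; Repeats: singlicate.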
OX1R antag-1 – antagonists of human orexin 1 receptor (OX1R); Orexin/Hypocretin receptor type 1 (Homo sapiens), O43613; OX1R-expressing cells, FRET antagonist read-out; inhibition, % at 6.6 µM; actives 1.8% (n = 330,000); AID 485270, 2010; in the data active = inhibition mostly above about 38%, no sharp cut-off; inactive = mostly below about 40%;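 also: 0% = agonist challenge alone and 100% = reference antagonist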
Target sequence (O43613 whole entry, looked up): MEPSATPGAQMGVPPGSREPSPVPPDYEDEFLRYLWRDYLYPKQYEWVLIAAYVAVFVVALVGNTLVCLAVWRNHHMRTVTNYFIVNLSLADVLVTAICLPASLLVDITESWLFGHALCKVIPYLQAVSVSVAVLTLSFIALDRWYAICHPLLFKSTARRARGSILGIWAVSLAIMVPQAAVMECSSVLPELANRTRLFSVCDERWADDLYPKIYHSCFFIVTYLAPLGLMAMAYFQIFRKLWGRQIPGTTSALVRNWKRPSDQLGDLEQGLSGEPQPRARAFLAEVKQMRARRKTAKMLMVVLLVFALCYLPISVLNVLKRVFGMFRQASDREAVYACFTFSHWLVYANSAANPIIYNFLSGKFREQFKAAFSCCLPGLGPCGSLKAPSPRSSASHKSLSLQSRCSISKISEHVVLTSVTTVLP
OX1R antag-2 – OX1R (HCRTR1) antagonists, primary screen, fluorescence, CHO/OX1R cells, Fluo-8 calcium, orexin A; Orexin/Hypocretin receptor type 1 (Homo sapiens), O43613; Fluo-8 calcium fluorescence; inhibition, % at 5 µM; actives 0.43% (n = 330,000); AID 434989, 2010;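 active = inhibition above its plate's threshold, mean inhibition of all tested compounds on the plate plus 3 SD, cut at about 37% in these data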;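 also: 0% = orexin A challenge wells and 100% = SB-334867-A antagonist wells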
OX1R HTRF confirm – OX1R (HCRTR1) antagonists, confirmation, cell-based, HTRF; actives 49% (n = 1,800); inhibition, % at 6.6 µM; AID 492964, 2010; OX1R-expressing cells, HTRF antagonist assay; shares compounds with OX1R antag-1; in the data active = inhibition above about 55%;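 also: CHO cells expressing OX1R stimulated with orexin A at about EC80; 0% = agonist challenge alone and 100% = reference antagonist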
CHO-K1 HTRF cnt – signal inhibition in parental CHO-K1 cells, counter-screen for OX1R antagonist project, cell-based, HTRF; shares compounds with OX1R antag-1; HTRF counterscreen; inhibition, % at 6.6 µM; actives 48% (n = 1,800); AID 493232, 2011; in the data active = inhibition above about 17%;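 also: 0% = agonist challenge with vehicle and 100% = vehicle alone without agonist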
GalR3 conf – GalR3 antagonist hit confirmation, cell-based, fluorescence, triplicate | HEK293 GalR3 CNG cAMP biosensor, membrane potential fluorescence; galR3 fused to GalR1 carboxy tail; challenged with forskolin and galanin at EC90 | AID 652245, 2013 | actives 59% (n = 1,600) | shares compounds with GalR3 antagonist | inhibition, % at 3 µM;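 active = inhibition above the primary screen's cutoff, the mean inhibition of all screened compounds plus 3 SD, cut at about 13% in these data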;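 also: 0% = forskolin plus galanin and 100% = forskolin alone with DMSO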
HEK-CNG parental – nonspecific cAMP agonists in parental HEK-CNG cells, counter-screen for GalR3 antagonist project, cell-based, fluorescence, high throughput; HEK293-CNG parental cells, cAMP membrane potential fluorescence; normalised: DMSO wells 0%, forskolin wells 100%; actives 10% (n = 1,600); activation, % at 3 µM; AID 652268, 2013; shares compounds with GalR3 antagonist; in the data active = activation above about 1.3%
Numbers without * were called inactive; · = no result given; + = active, no number; ! = repeats disagree. A selection: hits, their analogues and other compounds. The true share with any hit is near 3.1%.

SMILES	GPR7 antagonist	GalR3 antagonist	CHO parental Ca	OX1R antag-1	OX1R antag-2	others
O=[N+]([O-])c1ccc(N2CCOCC2)c2ccncc12	0	4	-12	107*	-17	OX1R HTRF confirm=47;CHO-K1 HTRF cnt=65*
CNc1ccc2nc3ccccc3[n+](C)c2c1	-8	-9	6	94*	-8	OX1R HTRF confirm=66*;CHO-K1 HTRF cnt=145*
CN1CCC2(CC1)c1ccccc1-c1ccccc12	·	-7	·	·	·
O=C1NC(=O)N(c2ccc3c(c2)OCO3)C(=O)/C1=C/c1ccc(N2CCCC2)o1	4	-7	2	92*	-2	OX1R HTRF confirm=46;CHO-K1 HTRF cnt=75*
O=[N+]([O-])c1ccc(N2CCCC2)c(F)c1Br	8	-4	5	26	-8
CCOC(=O)[C@]12Cc3ccc(C)cc3[C@H]1N(C1CCCCC1)C(=O)c1cc(OC)ccc12	·	16*	·	·	·	GalR3 conf=45*;HEK-CNG parental=2.3*
CCOC(=O)[C@]12Cc3cc(C)ccc3[C@H]1N(C1CCCCC1)C(=O)c1ccccc12	·	34*	·	·	·	GalR3 conf=58*;HEK-CNG parental=1
CN[C@H](C)[C@H](O)c1ccccc1	0	·	0	13	-4
O=C1CC=C2C3CC4N(CCC45c4cc(O)c(O)cc4N1C25)CC3=CCBr (centres undefined)	·	-3	·	·	·
Cc1nn(C)c(C)c1/C=C1/CC2C3CC=C4CC(O)CCC4(C)C3CCC2(C)C1=O (centres undefined)	-2	14*	-7	21	-6	GalR3 conf=30*;HEK-CNG parental=0
N#Cc1c(Br)n(C2OC(CO)C(O)C2O)c2ncnc(N)c12 (centres undefined)	·	-4	·	·	·
Cn1c(=O)c2nncnc2n(C)c1=O	-10	2	-4	125*	-12	OX1R HTRF confirm=45;CHO-K1 HTRF cnt=75*
O=C1NCCCCC1(Cl)Cl	·	-2	·	·	·
CCOc1cc2c(cc1OCC)-n1cccc1C(c1ccc(OC(F)F)cc1)NC2 (centres undefined)	20	-13	-7	-2	-16
c1ccc(-c2nc3ccccc3nc2-c2ccc(CN3CCC(n4nnc5ccccc54)CC3)cc2)cc1	·	-8	·	·	·
O=[N+]([O-])c1ccc(N(CCO)CCO)c2c1no[n+]2[O-]	·	-4	·	·	·
CCC(CO)NC(=O)C1C=C2c3cccc4[nH]cc(c34)CC2N(C)C1 (centres undefined)	-10	·	-1	34	1
CCOC(=O)[C@]12Cc3cc(Cl)ccc3[C@H]1N(C1CCCCC1)C(=O)c1cc(OC)ccc12	·	20*	·	·	·	GalR3 conf=46*;HEK-CNG parental=4.3*
NC(=O)c1cn(C2OC(CO)C(O)C2O)c2ncnc(N)c12 (centres undefined)	-5	81*	-1	6	-14	GalR3 conf=81*;HEK-CNG parental=0
CN1CC=C2C(C#N)=C(N)C(C#N)(C#N)C(c3ccncc3)C2C1 (centres undefined)	-10	·	1	102*	-2	OX1R HTRF confirm=18;CHO-K1 HTRF cnt=24*
Brc1ccc(-[n+]2c(-c3ccccc3)cc(-c3ccccc3)cc2-c2ccccc2)cc1	·	-12	13	28	25
CCCCCCC(C)(C)c1ccc([C@@H]2C[C@H](O)CC[C@H]2CCCO)c(O)c1	·	-1	-10	8	-15
CC(NCC#Cc1ccccc1)C(O)c1ccccc1 (centres undefined)	-17	16*	-8	4	-18	GalR3 conf=35*;HEK-CNG parental=1
CCOC(=O)[C@]12Cc3cc(Cl)ccc3[C@H]1N(C)C(=O)c1cc(OC)ccc12	·	-6	·	·	·
O=c1[nH]c2ccccc2n1C1CCN(C(CCc2ccccc2)c2nnnn2C2CCCCC2)CC1 (centres undefined)	·	-3	·	·	·
SMILES	GPR7 antagonist	GalR3 antagonist	CHO parental Ca	OX1R antag-1	OX1R antag-2	others
O=c1[nH]c(O)c(N=Nc2cc([N+](=O)[O-])ccc2O)c(=O)[nH]1	1	3	4	+	-5	OX1R HTRF confirm=71*;CHO-K1 HTRF cnt=93*
N#Cc1cn(C2OC(CO)C(O)C2O)c2ncnc(N)c12 (centres undefined)	·	68*	·	·	·	GalR3 conf=76*;HEK-CNG parental=0
CN1CCN(c2ccc([N+](=O)[O-])c3no[n+]([O-])c23)CC1	10	-7	22	77*	13	OX1R HTRF confirm=74*;CHO-K1 HTRF cnt=107*
Cn1c(O)c(N=Nc2ccc(S(=O)(=O)N3CCOCC3)cc2)c(=O)n(C)c1=O	-1	-1	-10	86*	3	OX1R HTRF confirm=50;CHO-K1 HTRF cnt=74*
O=C1C(=O)c2ccccc2-c2ccccc21	5	3	-18	106*	4	OX1R HTRF confirm=61*;CHO-K1 HTRF cnt=29*
Oc1ccc(C[C@H]2NCCc3cc(O)c(O)cc32)cc1O	7	37*	·	·	·	GalR3 conf=53*;HEK-CNG parental=2.5*
Cc1ccccc1OP(=O)(Oc1ccccc1C)N1CCOCC1	·	-8	·	·	·
CCOC(=O)[C@]12Cc3ccc(C)cc3[C@H]1N(C1CCCCC1)C(=O)c1ccccc12	·	6	·	·	·
CC(=O)Nc1ccccc1C(=O)OCc1ccc(C(=O)c2ccccc2)cc1	6	-7	13	20	24
COc1ccc(-n2nnnc2C(c2cc3ccccc3o2)N2CCC(n3c(=O)[nH]c4ccccc43)CC2)cc1 (centres undefined)	·	42*	·	·	·	GalR3 conf=27*;HEK-CNG parental=0
CC(=O)OC1=CC[C@H]2[C@@H]3CC[C@H]4C[C@H](OC(C)=O)[C@@H](OC(C)=O)C[C@]4(C)[C@H]3CC[C@]12C	·	-2	-8	16	-19
Cc1ccc(Cn2nc(C(=O)Nc3ccc(Br)cc3)cc2C)cc1	31	92*	50*	33	-3	GalR3 conf=104*;HEK-CNG parental=1
COc1ccc(OC(=O)N(C)C[C@H]2OCc3cnnn3CCCC(=O)N([C@@H](C)CO)C[C@@H]2C)cc1	·	-5	·	·	·
CCOC(=O)c1c(N)n(Cc2ccc(OC)cc2)c2nc3ccccc3nc12	8	-6	·	·	·
Cc1ccc(-c2cc(-c3ccccc3)cc(-c3ccccc3)[n+]2-c2ccc(C(=O)O)cc2)cc1	·	-8	-2	27	-6
CCOC(=O)c1c(N)n(CCCOC(=O)c2ccco2)c2nc3ccccc3nc12	-6	1	-6	83*	-11	OX1R HTRF confirm=36;CHO-K1 HTRF cnt=22*
